# ChEMBL document CHEMBL4732030, “Aloe-emodin derived azoles as a new structural type of potential antibacterial agents: design, synthesis, and evaluation of the action on membrane, DNA, and MRSA DNA isomerase” (RSC Med Chem, 2021)
# Activity calls are given as the source filed them. No cut-off for these calls is given here.
# How the values were obtained:
# Acinetobacter baumannii = experiment: Antibacterial activity against Acinetobacter baumannii assessed as inhibition of bacterial growth after 24 hrs by microbroth dilution method; assay type: functional
# How it was run: (§1)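 Bacterial inoculum set to 1×10^5 CFU with sterile saline. Test agents and reference drugs, from DMSO stocks, diluted in Mueller-Hinton broth to 512, 256, 128, 64, 32, 16, 8, 4, 2, 1 and 0.5 µg/mL. Inoculated dilutions incubated 37 °C for 24 h.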
# Staphylococcus aureus [1] = experiment: Antibacterial activity against methicillin resistant Staphylococcus aureus assessed as inhibition of bacterial growth after 24 hrs by microbroth dilution method; assay type: functional
# How it was run: (§2)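 Inoculum adjusted in sterile saline to 1×10^5 CFU. Compounds dissolved in DMSO as stock, then diluted in Mueller-Hinton broth as a two-fold series from 512 to 0.5 µg/mL (11 levels). Inoculated dilutions incubated at 37 °C for 24 h, and the MIC recorded.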
# Pseudomonas aeruginosa [2] = experiment: Antibacterial activity against Pseudomonas aeruginosa assessed as inhibition of bacterial growth after 24 hrs by microbroth dilution method; assay type: functional; how it was run: as §1
# Staphylococcus aureus [3] = experiment: Antibacterial activity against Staphylococcus aureus ATCC 29213 assessed as inhibition of bacterial growth after 24 hrs by microbroth dilution method; assay type: functional; how it was run: as §2
# Escherichia coli [4] = experiment: Antibacterial activity against Escherichia coli ATCC 25922 assessed as inhibition of bacterial growth after 24 hrs by microbroth dilution method; assay type: functional; how it was run: as §1
# Staphylococcus aureus [5] = experiment: Antibacterial activity against Staphylococcus aureus ATCC 25923 assessed as inhibition of bacterial growth after 24 hrs by microbroth dilution method; assay type: functional; how it was run: as §1
# Pseudomonas aeruginosa [6] = experiment: Antibacterial activity against Pseudomonas aeruginosa ATCC 27853 assessed as inhibition of bacterial growth after 24 hrs by microbroth dilution method; assay type: functional; how it was run: as §1
# Klebsiella pneumoniae = experiment: Antibacterial activity against Klebsiella pneumoniae assessed as inhibition of bacterial growth after 24 hrs by microbroth dilution method; assay type: functional; how it was run: as §1
# Escherichia coli [7] = experiment: Antibacterial activity against Escherichia coli assessed as inhibition of bacterial growth after 24 hrs by microbroth dilution method; assay type: functional; how it was run: as §1
# Staphylococcus aureus [8] = experiment: Antibacterial activity against Staphylococcus aureus assessed as inhibition of bacterial growth after 24 hrs by microbroth dilution method; assay type: functional; how it was run: as §1
# Enterococcus faecalis = experiment: Antibacterial activity against Enterococcus faecalis assessed as inhibition of bacterial growth after 24 hrs by microbroth dilution method; assay type: functional; how it was run: as §1
# Cell membrane [9] = experiment: Disruption of membrane integrity in methicillin-reisitant Staphylococcus aureus assessed as increase in red fluorescence at 12 times MIC by PI-staining based fluorescence microscopy analysis
# How it was run: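 Overnight MRSA cultures treated at 12× MIC, with 0.1% Triton X-100 as positive control and untreated cells as negative control. Cells washed once in 1× PBS and stained with 4.5 mM propidium iodide for 15 min at 37 °C. Imaged by fluorescence microscopy, 10× objective, green-light excitation.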
# Staphylococcus aureus [10] = experiment: Induction of ROS generation in methicillin-resistant Staphylococcus aureus after 6 hrs by DCFH-DA dye based fluorometric analysis; assay type: functional, organism-based
# How it was run: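 MRSA cells at 10^6 CFU/mL were exposed to increasing concentrations of compound for 6 h at 37 °C, then washed with PBS. They were loaded with 10 μM DCFH-DA for 30 min in the dark at 37 °C. DCF fluorescence was read at ex 485/em 528 nm and expressed as fold increase over untreated control cells.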
# [11] = Cytotoxicity against human LO2 cells assessed as cell viability at 12.5 uM after 72 hrs by CCK8 assay; assay type: cell-based, L02; conditions: read-out: Activity
# How it was run: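 Normal human liver LO2 cells seeded at 3000/well and cultured 24 h. Compound added at 100 to 6.25 µM in PBS containing 1% DMSO, then incubated 72 h. CCK8 added for 2 h at 37 °C and absorbance read at 450 nm.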
# Staphylococcus aureus [12] = experiment: Potency index, ratio of norfloxacin MIC to compound MIC for antibacterial activity against methicillin resistant staphylococcus aureus incubated for 24 hrs by microbroth dilution method; assay type: functional
# Cell membrane [13] = experiment: Disruption of membrane integrity in methicillin-reisitant Staphylococcus aureus assessed as increase in fluorescence intensity at 12 times MIC measured within 50 mins by PI-staining based fluorescence analysis
# How it was run: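 Overnight MRSA culture pelleted, washed and resuspended in 5 mM glucose/5 mM HEPES pH 7.4 (1:1). Compound at 12× MIC added to 2 mL suspension containing 10 µM propidium iodide. Fluorescence followed at ex 535/em 617 nm. Water-treated suspension served as control.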
# Calf thymus DNA [14] = experiment: Binding affinity to calf thymus DNA assessed as DNA intercalation by measuring hypochromic shift by UV-visible absorption spectrophotometric method; assay type: nucleic-acid assay; conditions: Bos taurus
# How it was run: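 DNA held fixed while compound concentration was raised stepwise, in Tris-HCl buffer pH 7.4. UV-vis spectra recorded at room temperature in 1.0 cm quartz cells, monitoring the 260 nm DNA band. Binding constant came from a linear fit of A0/(A−A0) against 1/[compound]. DNA stock concentration was set by A260 (ε260 = 6600 L·mol−1·cm−1, per phosphate), with A260/A280 >1.8.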
# [15] = Cytotoxicity against human HepG2 cells assessed as cell viability at 12 uM after 72 hrs by CCK8 assay; assay type: cell-based; conditions: read-out: Activity
# Calf thymus DNA [16] = experiment: Binding affinity to calf thymus DNA assessed as DNA intercalation by neutral red dye based UV-visible spectroscopic method; assay type: nucleic-acid assay; conditions: Bos taurus
# How it was run: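 Neutral red stock prepared in doubly distilled water and kept cool and dark. DNA stock concentration was set by A260 (ε260 = 6600 L·mol−1·cm−1, per phosphate), with A260/A280 >1.8. All solutions were in Tris-HCl pH 7.4. UV spectra were taken at room temperature in 1.0 cm quartz cells.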
# Staphylococcus aureus [17] = experiment: Potency index, ratio of norfloxacin MIC to compound MIC for antibacterial activity against Staphylococcus aureus incubated for 24 hrs by microbroth dilution method; assay type: functional
Compound,MIC (Acinetobacter baumannii),MIC (Staphylococcus aureus [1]),MIC (Pseudomonas aeruginosa [2]),MIC (Staphylococcus aureus [3]),MIC (Escherichia coli [4]),MIC (Staphylococcus aureus [5]),MIC (Pseudomonas aeruginosa [6]),MIC (Klebsiella pneumoniae),MIC (Escherichia coli [7]),MIC (Staphylococcus aureus [8]),MIC (Enterococcus faecalis),Activity (Cell membrane [9]),Activity (Staphylococcus aureus [10]),"viability at 72 h, 12.5 µM [11]",Ratio (Staphylococcus aureus [12]),Activity (Cell membrane [13]),Activity (Calf thymus DNA [14]),"viability at 72 h, 12 µM [15]",Activity (Calf thymus DNA [16]),Ratio (Staphylococcus aureus [17])
CCn1cc(C(=O)O)c(=O)c2cc(F)c(N3CCNCC3)cc21 [NORFLOXACIN],0.5 µg/mL,8 µg/mL,8 µg/mL,1 µg/mL,8 µg/mL,1 µg/mL,2 µg/mL,4 µg/mL,16 µg/mL,8 µg/mL,32 µg/mL,,,,,,,,,
Cc1ccc2c(c1)ncn2Cc1cc(O)c2c(c1)C(=O)c1cccc(O)c1C2=O,64 µg/mL,64 µg/mL,32 µg/mL,32 µg/mL,32 µg/mL,32 µg/mL,64 µg/mL,64 µg/mL,64 µg/mL,32 µg/mL,32 µg/mL,,,,,,,,,
O=C1c2cccc(O)c2C(=O)c2c(O)cc(Cn3cnnn3)cc21,16 µg/mL,2 µg/mL,64 µg/mL,1 µg/mL,64 µg/mL,64 µg/mL,16 µg/mL,32 µg/mL,128 µg/mL,16 µg/mL,4 µg/mL,Active,inactive,> 60%,4,Active,Active,> 50%,Active,
O=C1c2cccc(O)c2C(=O)c2c(O)cc(Cn3cnc4cc([N+](=O)[O-])ccc43)cc21,32 µg/mL,64 µg/mL,32 µg/mL,32 µg/mL,32 µg/mL,64 µg/mL,32 µg/mL,64 µg/mL,64 µg/mL,32 µg/mL,16 µg/mL,,,,,,,,,
O=C1c2cccc(O)c2C(=O)c2c(O)cc(Cn3c4ccccc4c4ccccc43)cc21,64 µg/mL,32 µg/mL,64 µg/mL,32 µg/mL,64 µg/mL,16 µg/mL,64 µg/mL,128 µg/mL,128 µg/mL,8 µg/mL,128 µg/mL,,,,,,,,,
O=C1c2cccc(O)c2C(=O)c2c(O)cc(Cn3cnc([N+](=O)[O-])c3)cc21,32 µg/mL,64 µg/mL,64 µg/mL,16 µg/mL,32 µg/mL,16 µg/mL,32 µg/mL,128 µg/mL,64 µg/mL,16 µg/mL,128 µg/mL,,,,,,,,,
Cc1ncc([N+](=O)[O-])n1Cc1cc(O)c2c(c1)C(=O)c1cccc(O)c1C2=O,32 µg/mL,64 µg/mL,64 µg/mL,128 µg/mL,64 µg/mL,16 µg/mL,32 µg/mL,128 µg/mL,128 µg/mL,4 µg/mL,128 µg/mL,,,,,,,,,2
O=C1c2cccc(O)c2C(=O)c2c(O)cc(Cn3cnc4ccccc43)cc21,32 µg/mL,32 µg/mL,64 µg/mL,32 µg/mL,16 µg/mL,8 µg/mL,32 µg/mL,64 µg/mL,32 µg/mL,32 µg/mL,16 µg/mL,,,,,,,,,
O=C1c2cccc(O)c2C(=O)c2c(O)cc(Cn3ccnc3[N+](=O)[O-])cc21,64 µg/mL,32 µg/mL,64 µg/mL,32 µg/mL,32 µg/mL,32 µg/mL,64 µg/mL,64 µg/mL,64 µg/mL,32 µg/mL,32 µg/mL,,,,,,,,,
